Experimental data published in the EternaBench riboswitch data.

System: MS2 coat protein
Assay: apparent Kd, MS2 coat protein; higher = weaker binding; RNA-MaP array; FMN 200 µM where present
Procedure, shortened: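 Two titrations, one without ligand and one with constant ligand, were run with SNAP-549-labelled MS2 coat protein from 0.7 or 1.5 nM, doubling to 3 µM. The targets were designs transcribed by stalled E. coli RNA polymerase on Illumina sequencing-chip clusters, in 100 mM Tris-HCl pH 7.5, 80 mM KCl, 4 mM MgCl2, BSA, DTT, yeast tRNA and Tween-20. The apparent Kd is the median of filtered per-cluster binding-curve fits, with green signal normalised to red-channel RNA signal and control-cluster median Fmax.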

[1] = designed as: ON switch for flavin mononucleotide, no ligand
[2] = ligand present: flavin mononucleotide, designed as: ON switch for flavin mononucleotide
[3] = designed as: OFF switch for flavin mononucleotide, no ligand
[4] = ligand present: flavin mononucleotide, designed as: OFF switch for flavin mononucleotide

## GUGGUACAUGAGGAUCACCCAUGUGUGGGCGCGUGAGGAUAUGUCCGUACCUGGCGUACGAUAGAAGGCAUGGUGC
[1]
  apparent Kd: 73.9 nM
[2]
  apparent Kd: 34.6 nM

## GUGGUAUUCGUAGGAUAUCCGUCGCCACCGUGUGGAGAAGGACGAACAUGAGGAUCACCCAUGUAUCAUGGUGUGGGCGUUGUC
[3]
  apparent Kd: 149 nM
[4]
  apparent Kd: 148 nM

## GUGGUCAGACAUGAGGAUCACCCAUGUGGAAUAAAUAAGGAACAGGAUAUGGAAUAUAGGAUAUACCAGAAGGGUUGGUUGGUG
[1]
  apparent Kd: 72.3 nM
[2]
  apparent Kd: 82.4 nM

## GUGGUCAGACAUGAGGAUCACCCAUGUGGAAUAAAUAAGGUUUAGGAUAUGGAAUAUAGGAUAUACCAGAAGGGAGGGUUGGUG
[1]
  apparent Kd: 142 nM
[2]
  apparent Kd: 146 nM

## GUGGUUGUCGUAGGAUAUGUAGGAUAUUCCUACAUGAGGAUCACCCAUGUUAGCAUGGAAGAAGGACAGAAGGACGAUGACCAG
[1]
  apparent Kd: 904 nM
[2]
  apparent Kd: 15.1 nM

## GUGGUUGUCGUAGGAUAUGUAGGAUAUUCCUACAUGAGGAUCACCCAUGUUCGCAUGGAAGAAGGACGGAAGGACGAUGACCAC
[1]
  apparent Kd: 156 nM
[2]
  apparent Kd: 129 nM

## GUGUACAGAGGAUAUACAUAAGCUAGGAAACUAGCUACUUCACAUGAGGAUCACCCAUGUAGAAGGCUGUACAC
[3]
  apparent Kd: 16.1 nM
[4]
  apparent Kd: 16.3 nM

## GUGUACAGAGGAUAUACAUGAGCAUGGAAACAUGCAUCUUCACAUGAGGAUCACCCAUGUAGAAGGCUGUACAC
[3]
  apparent Kd: 227 nM
[4]
  apparent Kd: 75 nM

## GUGUACAGAGGAUAUACAUGGGCAUGAAAACAUGCAUCUUCACAUGAGGAUCACCCAUGUAGAAGGCUGUACAC
[3]
  apparent Kd: 24.6 nM
[4]
  apparent Kd: 16.9 nM

## GUGUACAGAGGAUAUGCACGAGUAGUUACGAAAGUAACUGCACAUGAGGAUCACCCAUGUAGAAGGCUGUACAC
[3]
  apparent Kd: 17.9 nM
[4]
  apparent Kd: 16.7 nM

## GUGUACGGAGGAUAUAUAUGGGCAGGCUGACCUGCAGCUUCACAUGAGGAUCACCCAUGUAGAAGGCUGUACAC
[3]
  apparent Kd: 41.9 nM
[4]
  apparent Kd: 224 nM

## GUGUAGCAAGGAUAUACAUGAGGAUCACCCAUGUGAAUAAGAUAGAAUAAGAUAAAGUGUAGAAGGUGUAGUGU
[3]
  apparent Kd: 35.3 nM
[4]
  apparent Kd: 35.7 nM

## GUGUAUCGCCUCGAGGAUAUCCUGUCAUGCACAUGAGGAUCACCCAUGUAAGAGCGAGUUUUUUGGGAGAAGGCGAGUUCUCGGU
[1]
  apparent Kd: 90.3 nM
[2]
  apparent Kd: 30.4 nM

## GUGUUACAUGAGGAUCACCCAUGUUGUUGUAGAUAAGGAUAUAUGGUAACGAGAGAAAUAAUAGAAGGUAUUAGGC
[1]
  apparent Kd: 37 nM
[2]
  apparent Kd: 31.6 nM

## GUGUUGGUAGGAUAUCCACCGACAAACAUGAGGAUCACCCAUGUGACGCUCCCUUGUCUUGGAGAAGGGCCGGCAU
[3]
  apparent Kd: 50.4 nM
[4]
  apparent Kd: 49.1 nM

## GUGUUUGAUGAGGAUAUCGCUGUGGGUACACAGCGAGAAGGCAUUACAUGAGGAUCACCCAUGUAGUGUGGGUU
[3]
  apparent Kd: 24 nM
[4]
  apparent Kd: 105 nM

## GUUAAACAUGAGGAUCACCCAUGUAAGGAUAUGCUGCGGUCGAGAUGAAGUGAAUGCAGCAGAAGGUACAAUUG
[3]
  apparent Kd: 116 nM
[4]
  apparent Kd: 99.9 nM

## GUUAAGGUAGGAUAUACGAGAAUAUAGGGUAGAUAUAUAACACAUGAGGAUCACCCAUGUAGAAGGACCAAUUG
[3]
  apparent Kd: 33.8 nM
[4]
  apparent Kd: 95.6 nM

## GUUAAGGUAGGAUAUACGAUAAUAUAGGGUAGAUAUAUAACACAUGAGGAUCACCCAUGUAGAAGGACCAAGUG
[3]
  apparent Kd: 41.5 nM
[4]
  apparent Kd: 170 nM

## GUUACACAUGAGGAUCACCCAUGUAAGGAUAUGCUGCGGUCGCGCUGACGUGACUGCAGCAGAAGGUACAAAUG
[3]
  apparent Kd: 77.4 nM
[4]
  apparent Kd: 92.1 nM

## GUUAGUUAAGGAUAUACAGGGAGCCGCGGCGUCUCGCCGCAACAUGAGGAUCACCCAUGUAGAAGGUAGCCAUU
[3]
  apparent Kd: 31.3 nM
[4]
  apparent Kd: 66.6 nM

## GUUAUAAUUGAAGGAUAUCUAUAUCCAACAUGAGGAUCACCCAUGUUGAGGAUCACCCAUGUAAAGGAGAAGGUUAAUUAUAAU
[1]
  apparent Kd: 84.2 nM
[2]
  apparent Kd: 25.2 nM

## GUUAUUAACAAGAAGGCAUACAUGAGGAUCACCCAUGUUCUACAUGGAUAAUGAGGAUAUUGCUAAUACAUGAGGAUCACCCAG
[3]
  apparent Kd: 72 nM
[4]
  apparent Kd: 66.9 nM

## GUUCGGGCAGGAUAUACAUGAGGAUCACCCAUGUGUGUCCAUACGCGUGAGUCCUCGUGUAGAAGGGUUUGGGC
[3]
  apparent Kd: 23.2 nM
[4]
  apparent Kd: 17.4 nM

## GUUCUUCCUGUGAGGAUAUCCAUGUGUCGGUUUAUGGAGAAGGUACAUGAGGAUCACCCAUGUCACCCGCGUUA
[3]
  apparent Kd: 14 nM
[4]
  apparent Kd: 18.8 nM

## GUUGAGCGUGCUACGCAAAAUAACGCAGAAGGCCAACAUGAGGAUCACCCAUGUAAACGAAAGAUGGAGGAUAUGCGGUUUGGC
[1]
  apparent Kd: 50.4 nM
[2]
  apparent Kd: 6.81 nM

## GUUGCUUUCCGAGGAUAUUCCGGGCGUGGCUAUACAUGAGGAUCACCCAUGUGGCGGCCGCCUAGGGAGAAGGCGGGCUGCUUC
[1]
  apparent Kd: 15.9 nM
[2]
  apparent Kd: 15.7 nM

## GUUGCUUUCCGAGGAUAUUCUGGGCGUGGUUAUACAUGAGGAUCACCCAUGUGGCGGUUGCCUAGGGAGAAGGCGGGCUGCUUC
[1]
  apparent Kd: 20.3 nM
[2]
  apparent Kd: 17.9 nM

## GUUGUAAUGUCAGGAUAUAUAAUAAGUCAUACAGUAGAAGGGAUAAUUAUACUCAUGUACAUGAGGAUCACCCAUGUUAAAUAG
[1]
  apparent Kd: 63.6 nM
[2]
  apparent Kd: 37.9 nM

## GUUGUGUAAGGAGGAUAUGAGCUGAAACUCUUACAUGAGGAUCACCCAUGUCCGUAACUCAGGCAUCAGAAGGCCUAACGCAUU
[1]
  apparent Kd: 686 nM
[2]
  apparent Kd: 23 nM

## GUUGUGUAAGGAUAUGCCUGGCCGUGAGGCCAGAUUGAAUGGCAGAAGGUACAUGAGGAUCACCCAUGUACGGG
[3]
  apparent Kd: 33.2 nM
[4]
  apparent Kd: 188 nM

## GUUUUACAUGAGGAUCACCCAUGUGAGGAUAUAUUGUUAAUAGUGAUAAUUAUUGGUGGUAGAAGGCGCGUGAU
[3]
  apparent Kd: 46.8 nM
[4]
  apparent Kd: 39.7 nM

## GUUUUCGCGUGAGGAUAUGCUCGCAUUUCAAGAGCAGAAGGUAUGUCUAUAGACAUGAGGAUCACCCAUGUAUUUAUCAUUGAA
[1]
  apparent Kd: 226 nM
[2]
  apparent Kd: 160 nM

## GUUUUGGGAGGAUAUAUGUGGAUUAUUUUUAUAUGUUAUUUACAUGAGGAUCACCCAUGUAGAAGGUCUAGAGC
[3]
  apparent Kd: 163 nM
[4]
  apparent Kd: 249 nM

## GUUUUUUCUCAUGUACAUGAGGAACAUGAGGAUCACCCAUGUAGAAGGAAUUUUUUUAAGUUUAGUUAGGAUAUACAUAUAUUG
[3]
  apparent Kd: 48.8 nM
[4]
  apparent Kd: 28.6 nM

## UAAAAGCUAGGAUAUACAUGAGGAUCACCCAUGUACCGGCUUGGCCCUGGUCCUAAAUGUAGAAGGAGCACGCC
[3]
  apparent Kd: 15.2 nM
[4]
  apparent Kd: 23.9 nM

## UAAACACCCUCAUGUGCCUGAGGACAUGAGGAUCACCCAUGUAAGGAUAUAGCCAUUAAAUCUAACUAGAAGGUAUAGGACAUC
[3]
  apparent Kd: 925 nM
[4]
  apparent Kd: 540 nM

## UAAACGUUCUAGAAGGUGCUUUUGUUAAACAAGCAAGGAUAUAGACAUGAGGAUCACCCAUGUCUUUAAGACAUCGACAUACUU
[3]
  apparent Kd: 7.91 nM
[4]
  apparent Kd: 8.63 nM

## UAAAUACAUGAGGAUCACCCAUGUGAGGAUAUCCGAUGAUUCGGAGAAAUGACCCGUUGGAGAAGGCAUAGGGC
[3]
  apparent Kd: 30.8 nM
[4]
  apparent Kd: 22.7 nM

## UAAAUGUGAGGAUAUUCGAUUAACUCGGAGACGAGUUGAUCGGAGAAGGCACAUGAGGAUCACCCAUGUUCCUU
[3]
  apparent Kd: 24.8 nM
[4]
  apparent Kd: 232 nM

## UAACCGUGAGGAUAUACAUGAGGAUCACCCAUGUAGCAAGCUACGUAACCCACCAUAUGUAGAAGGCACUAGGU
[3]
  apparent Kd: 73.1 nM
[4]
  apparent Kd: 47.6 nM

## UAAGUUGAGGAGAAGGGAGCACAUGAGGAUCACCCAUGUGGUUCUUUGUGCUCAGGAUAUCCAUGGAGCUCCGUCGCGUUCCAG
[3]
  apparent Kd: 103 nM
[4]
  apparent Kd: 19.1 nM

## UAAUAAUAAUAAUAAUGCUGACAUACAUGAGGAUCACCCAUGUAGGAUAUCGUCAGGAAUACUGACGAGAAGGACAUAGUCAGC
[3]
  apparent Kd: 15.4 nM
[4]
  apparent Kd: 17.4 nM

## UAAUAUUUAUGAUAUUAUGACAGUAGAAGGCUAUACAUGUUGAUACAUGAGGAUCACCCAUGUAUAGAGGAUAUAUACAUAUAU
[3]
  apparent Kd: 681 nM
[4]
  apparent Kd: 315 nM

## UAAUCUCAGAUAGGAUAUAUAGGAUGAUUUAAGACCGAACAUGAGGAUCACCCAUGUGAUUAUUUGUAGAAGGAUCAAUGACCC
[1]
  apparent Kd: 72.4 nM
[2]
  apparent Kd: 79.2 nM

## UAAUUGUGAGGAUAUUCGUUUUUCUCGGAGACGAGAAGAACGGAGAAGGCACAUGAGGAUCACCCAUGUUCCUU
[3]
  apparent Kd: 18 nM
[4]
  apparent Kd: 91.7 nM

## UACAGCCGCAUCCCAUCGCUGGAAGAGGAUAUACAUCAUCGCGCACUCACAUGAGGAUCACCCAUGUAGAAGGCUUCCUGGCGG
[3]
  apparent Kd: 7.94 nM
[4]
  apparent Kd: 25.4 nM

## UACAGCUUGACAGGAUAUACAUGUCAGCGAAAGCUGACUAUCUUAAUAACAUGAGGAUCACCCAUGUAGAAGGGUCGAGCUGUA
[3]
  apparent Kd: 16.8 nM
[4]
  apparent Kd: 26.6 nM

## UACAUCAAUGAAGGAUAUCGAUAUCCAACAUGAGGAUCACCCAUGUUGAGGAUCACCCAUGUAAAUGAGAAGGUUAACAUAACU
[1]
  apparent Kd: 94.9 nM
[2]
  apparent Kd: 83.3 nM

## UACAUGAGGAUCACCCAUGUUUUGUCGUGUAUGGUAUUUAUCUAGGAUAUCAAUGUAUUUAUGUAUGAGAAGGAGAAUAUUAAU
[3]
  apparent Kd: 45.7 nM
[4]
  apparent Kd: 37.3 nM

## UACAUGGAACAGAAGGGCAAUUUAUUUAAUUAUUAUUUAGAACAGCUUUGCAGGAUAUGUUUAACAUGAGGAUCACCCAUGUAC
[1]
  apparent Kd: 57.6 nM
[2]
  apparent Kd: 17.4 nM

## UACAUUAACAUGAGGAUCACCCAUGUUGGCCAGUCUCACACCAGAAGGCACGUAGAGCACAACAGUGAGGAUAUGGGUGACAUA
[1]
  apparent Kd: 218 nM
[2]
  apparent Kd: 98.7 nM

## UACAUUACUUAGAAGGGAUAUAUAUAAUUUUAAUCAGGAUAUAGAUACAGUACAACAUGAGGACAUGAGGAUCACCCAUGUAUU
[1]
  apparent Kd: 31.4 nM
[2]
  apparent Kd: 23.2 nM

## UACAUUACUUAGAAGGGAUAUAUAUAAUUUUAGUCAGGAUAUAGAUACAGUACAACAUGAGGACAUGAGGAUCACCCAUGUAUU
[1]
  apparent Kd: 29.8 nM
[2]
  apparent Kd: 20.8 nM

## UAGAAGUCAGGAUAUCCAGCUCGUCACUUGCGUGAUGAGUUGGAGAAGGGACAUGAGGAUCACCCAUGUAAAGA
[3]
  apparent Kd: 61.9 nM
[4]
  apparent Kd: 57.8 nM

## UAGAAGUCAGGAUAUCCAGCUCGUCACUUGCGUGAUGAGUUGGAGAAGGGACAUGAGGAUCACCCAUGUAAAGU
[3]
  apparent Kd: 56.3 nM
[4]
  apparent Kd: 58.3 nM
